Tests used:
Format in all cases: cell-based
[1] = target: Histone-lysine N-methyltransferase EZH2 (Mus musculus) (UniProt Q61188); assay: Inhibition of EZH2 in mouse B16-F1 migrating cells assessed as fold change in H3K27me3-buffered regulated Spag1-mRNA expression at 3 uM measured by […] analysis relative to control cells
Procedure, shortened: (§1)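 Confluent B16-F1 cells on fibronectin-coated plates were scratched at multiple sites, washed once with DMEM and left to migrate 3 h in growth medium (37 °C, 7% CO2); unscratched cells served as control. GSK343 (3 µM) was added 3 h before lysis. Poly A mRNA was sequenced (RNA-seq), with 5 replicates for untreated and 3 for treated cells. Differential expression was called by linear model with batch correction, at FDR <0.05 and fold change ≥1.3.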

[2] = target: Histone-lysine N-methyltransferase EZH2 (Mus musculus) (UniProt Q61188); assay: Inhibition of EZH2 in mouse B16-F1 migrating cells assessed as fold change in H3K27me3-buffered regulated Rhbdf2-mRNA expression at 3 uM measured by […] analysis relative to control cells
Procedure, shortened: (§2)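 Confluent B16-F1 cells on fibronectin-coated plates, cultured at 37 °C and 7% CO2, were scratched at multiple sites to induce migration. They were then held 3 h in growth medium containing 3 µM GSK343, with the inhibitor added 3 h before lysis. Unscratched cells served as controls. Poly A mRNA was analysed by RNA-seq (n=3 GSK343, n=5 controls). Linear models removed batch effects, and buffered genes were those altered only under GSK343 (FDR <0.05, fold change >1.3).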

[3] = target: Histone-lysine N-methyltransferase EZH2 (Mus musculus) (UniProt Q61188); assay: Inhibition of EZH2 in mouse B16-F1 migrating cells assessed as fold change in H3K27me3-buffered regulated Cmpk2-mRNA expression at 3 uM measured by […] analysis relative to control cells; procedure, shortened: as §2
[4] = target: Histone-lysine N-methyltransferase EZH2 (Mus musculus) (UniProt Q61188); assay: Inhibition of EZH2 in mouse B16-F1 migrating cells assessed as fold change in H3K27me3-buffered regulated Ern1-mRNA expression at 3 uM measured by […] analysis relative to control cells; procedure, shortened: as §2
[5] = target: Histone-lysine N-methyltransferase EZH2 (Mus musculus) (UniProt Q61188); assay: Inhibition of EZH2 in mouse B16-F1 migrating cells assessed as fold change in H3K27me3-buffered regulated Kcnj14-mRNA expression at 3 uM measured by […] analysis relative to control cells; procedure, shortened: as §2
[6] = target: Histone-lysine N-methyltransferase EZH2 (Mus musculus) (UniProt Q61188); assay: Inhibition of EZH2 in mouse B16-F1 migrating cells assessed as fold change in H3K27me3-independent regulated Cep152-mRNA expression at 3 uM measured by […] analysis relative to control cells; procedure, shortened: as §1
[7] = target: Histone-lysine N-methyltransferase EZH2 (Mus musculus) (UniProt Q61188); assay: Inhibition of EZH2 in mouse B16-F1 migrating cells assessed as fold change in H3K27me3-buffered regulated Pde4d-mRNA expression at 3 uM measured by […] analysis relative to control cells; procedure, shortened: as §2
[8] = target: Histone-lysine N-methyltransferase EZH2 (Mus musculus) (UniProt Q61188); assay: Inhibition of EZH2 in mouse B16-F1 migrating cells assessed as fold change in H3K27me3-buffered regulated Arid4a-mRNA expression at 3 uM measured by […] analysis relative to control cells; procedure, shortened: as §2
[9] = target: Histone-lysine N-methyltransferase EZH2 (Mus musculus) (UniProt Q61188); assay: Inhibition of EZH2 in mouse B16-F1 migrating cells assessed as fold change in H3K27me3-buffered regulated Dlg4-mRNA expression at 3 uM measured by […] analysis relative to control cells; procedure, shortened: as §2
[10] = target: Histone-lysine N-methyltransferase EZH2 (Mus musculus) (UniProt Q61188); assay: Inhibition of EZH2 in mouse B16-F1 migrating cells assessed as fold change in H3K27me3-independent regulated Nr4a3-mRNA expression at 3 uM measured by […] analysis relative to control cells; procedure, shortened: as §1
[11] = target: Histone-lysine N-methyltransferase EZH2 (Mus musculus) (UniProt Q61188); assay: Inhibition of EZH2 in mouse B16-F1 migrating cells assessed as fold change in H3K27me3-buffered regulated Ttc14-mRNA expression at 3 uM measured by […] analysis relative to control cells; procedure, shortened: as §1
[12] = target: T1, RNA polymerase II (Mus musculus) (UniProt P08775+Q8CFI7+P97760+A0A3Q4L2S8+Q80UW8+P61219+P62488+Q923G2+P60898+O08740+Q63871+P62876); assay: Inhibition of RNA polymerase II in mouse B16-F1 migrating cells assessed as fold change in Ets1-RNA stability at 0.1 mM measured by […] analysis relative to control cells
Procedure, shortened: (§3)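 Mouse B16-F1 melanoma cells grown to confluence on fibronectin in DMEM/10% FCS at 37 °C, 7% CO2. Migration induced by multiple scratches and 3 h incubation; unscratched controls. DRB 0.1 mM added 3 h before lysis. RNA from poly A-selected mRNA was sequenced (RNA-seq, three replicates per DRB group). Fold change computed for DRB-treated migrating vs DRB-treated control cells; cutoffs fold change >1.3, FDR <0.05.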

[13] = target: T1, RNA polymerase II (Mus musculus); assay: Inhibition of RNA polymerase II in mouse B16-F1 migrating cells assessed as fold change in Pde12-RNA stability at 0.1 mM measured by […] analysis relative to control cells
[14] = target: T1, RNA polymerase II (Mus musculus); assay: Inhibition of RNA polymerase II in mouse B16-F1 migrating cells assessed as fold change in Kdelr1-RNA stability at 0.1 mM measured by […] analysis relative to control cells; procedure, shortened: as §3
[15] = target: T1, RNA polymerase II (Mus musculus); assay: Inhibition of RNA polymerase II in mouse B16-F1 migrating cells assessed as fold change in Ptbp2-RNA stability at 0.1 mM measured by […] analysis relative to control cells
[16] = target: T1, RNA polymerase II (Mus musculus); assay: Inhibition of RNA polymerase II in mouse B16-F1 migrating cells assessed as fold change in Kcnab2-RNA stability at 0.1 mM measured by […] analysis relative to control cells; procedure, shortened: as §3
[17] = target: T1, RNA polymerase II (Mus musculus); assay: Inhibition of RNA polymerase II in mouse B16-F1 migrating cells assessed as fold change in Orc4-RNA stability at 0.1 mM measured by […] analysis relative to control cells
[18] = target: T1, RNA polymerase II (Mus musculus); assay: Inhibition of RNA polymerase II in mouse B16-F1 migrating cells assessed as fold change in Uba52-RNA stability at 0.1 mM measured by […] analysis relative to control cells
[19] = target: T1, RNA polymerase II (Mus musculus); assay: Inhibition of RNA polymerase II in mouse B16-F1 migrating cells assessed as fold change in Pgp-RNA stability at 0.1 mM measured by […] analysis relative to control cells
[20] = target: T1, RNA polymerase II (Mus musculus); assay: Inhibition of RNA polymerase II in mouse B16-F1 migrating cells assessed as fold change in Vegfa-RNA stability at 0.1 mM measured by […] analysis relative to control cells
[21] = target: T1, RNA polymerase II (Mus musculus); assay: Inhibition of RNA polymerase II in mouse B16-F1 migrating cells assessed as fold change in Agps-RNA stability at 0.1 mM measured by […] analysis relative to control cells
[22] = target: T1, RNA polymerase II (Mus musculus); assay: Inhibition of RNA polymerase II in mouse B16-F1 migrating cells assessed as fold change in Cbx1-RNA stability at 0.1 mM measured by […] analysis relative to control cells
[23] = target: T1, RNA polymerase II (Mus musculus); assay: Inhibition of RNA polymerase II in mouse B16-F1 migrating cells assessed as fold change in Dnttip2-RNA stability at 0.1 mM measured by […] analysis relative to control cells; procedure, shortened: as §3
[24] = target: T1, RNA polymerase II (Mus musculus); assay: Inhibition of RNA polymerase II in mouse B16-F1 migrating cells assessed as fold change in G6pc3-RNA stability at 0.1 mM measured by […] analysis relative to control cells; procedure, shortened: as §3

Sequence of Histone-lysine N-methyltransferase EZH2 (Mus musculus) (Q61188 whole entry): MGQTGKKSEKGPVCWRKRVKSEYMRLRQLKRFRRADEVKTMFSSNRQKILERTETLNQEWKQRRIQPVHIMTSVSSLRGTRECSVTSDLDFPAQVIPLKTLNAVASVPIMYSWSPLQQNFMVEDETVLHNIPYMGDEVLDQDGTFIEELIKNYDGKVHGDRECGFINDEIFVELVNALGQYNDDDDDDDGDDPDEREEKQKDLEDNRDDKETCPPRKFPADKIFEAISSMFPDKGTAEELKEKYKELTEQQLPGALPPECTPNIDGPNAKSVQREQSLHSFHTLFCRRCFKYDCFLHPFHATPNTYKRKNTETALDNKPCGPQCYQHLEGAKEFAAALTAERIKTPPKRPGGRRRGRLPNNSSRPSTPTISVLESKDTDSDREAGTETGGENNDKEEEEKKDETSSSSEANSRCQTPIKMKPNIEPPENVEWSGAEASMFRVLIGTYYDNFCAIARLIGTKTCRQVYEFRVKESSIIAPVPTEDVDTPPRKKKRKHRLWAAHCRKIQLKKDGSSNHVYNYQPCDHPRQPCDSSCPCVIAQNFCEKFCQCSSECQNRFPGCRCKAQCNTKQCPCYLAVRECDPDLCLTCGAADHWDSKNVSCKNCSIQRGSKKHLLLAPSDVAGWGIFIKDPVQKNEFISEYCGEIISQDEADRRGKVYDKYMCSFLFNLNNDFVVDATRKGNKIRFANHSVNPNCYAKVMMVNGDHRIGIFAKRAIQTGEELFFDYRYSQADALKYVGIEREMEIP

`CCCc1cc(C)[nH]c(=O)c1CNC(=O)c1cc(-c2ccnc(N3CCN(C)CC3)c2)cc2c1cnn2C(C)C` gave a log2FC [1] of -0.78, a log2FC [2] of -0.57 and a log2FC [3] of -0.46. It also gave a log2FC [4] of 0.72, a log2FC [5] of 1.07 and a log2FC [6] of -0.48. For the same compound, the log2FC [7] was 0.75, the log2FC [8] was -0.47 and the log2FC [9] was 0.39. The log2FC [10] was 0.74 and the log2FC [11] was -0.44.

`OC[C@H]1O[C@@H](n2cnc3cc(Cl)c(Cl)cc32)[C@H](O)[C@@H]1O` was tested, and the log2FC [12] was -0.65, the log2FC [13] was -0.77 and the log2FC [14] was 0.4. The log2FC [15] was -0.56, the log2FC [16] was 0.49 and the log2FC [17] was -0.54. It also gave a log2FC [18] of 0.49, a log2FC [19] of 0.82 and a log2FC [20] of 0.67. It also gave a log2FC [21] of -0.58, a log2FC [22] of -0.56 and a log2FC [23] of -0.87. The log2FC [24] was 0.51.
